Here are results for two compounds from publication PMC5788414 (Journal of Medicinal Chemistry, 2017).

Structures are written as SMILES. Values joined by “and” are separate entries in the source; they are usually repeats but may differ in a detail not shown here. Equal values may be shown once. “Also recorded” adds a separate entry of the source.

In data set [1] the test system is BRD2, BRD3, and BRD4 proteins. Kind of data set: Western blotting of BET protein levels in RS4. The format is cell-based, human. Background: A western blot detects proteins with antibodies after separation by electrophoresis.
A further data set relates to acute leukemia model. The note with it: acute leukemia model in mice ref 23; cited from earlier work.
A further data set has as its target BRD2 (Homo sapiens, UniProt P25440). Kind of data set: Western blotting of BRD2 protein level in RS4. The note with it: RS4;11 cells, Western blot. The format is cell-based. A digest of the protocol:
(§1)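 RS4;11 cells (2 × 10⁶/well) were treated with the test compound at the indicated concentrations for 3 h or 24 h. Cells were lysed in RIPA buffer with protease inhibitors. Lysate (20 μg per lane) was separated by SDS–PAGE, blotted onto PVDF, and probed with BRD2, BRD3 and BRD4 antibodies, with GAPDH as the loading control.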

The target of the next data set is BRD3 (Homo sapiens, UniProt Q15059). Put plainly: Western blotting of BRD3 protein level in RS4. The format is cell-based. To be noted: RS4;11 cells, Western blot. A digest of the protocol: as §1
The next data set has as its target BRD4 (Homo sapiens, UniProt O60885). Put plainly: Western blotting of BRD4 protein level in RS4. Type of data set: cell-based. The note with it: RS4;11 cells. A digest of the protocol: as §1
Data set [2] concerns c-Myc. Kind of data set: Western blotting of c-Myc level in RS4. Type of data set: cell-based, human. A digest of the protocol:
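RS4;11 cells (2 × 10⁶/well) were exposed for 24 h to the test compound at the indicated concentrations. Cells were lysed in RIPA buffer with protease inhibitors. Lysate (20 μg per lane) was separated by SDS–PAGE, transferred to PVDF, and immunoblotted for c-Myc, with GAPDH as the loading control.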

Data set [3] deals with RS4;11 cell line. Kind of data set: Cell cycle arrest by flow cytometry. Type of data set: cell-based, human. The note with it: RS4;11, 24 h. The method, boiled down: (§2)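 Cell cycle was read by propidium iodide staining and flow cytometry after 24 h exposure to the test compound at the indicated concentrations. RS4;11 or MOLM-13 cells were cultured in RPMI 1640 with 10% FBS and 1% penicillin–streptomycin at 37 °C, 5% CO₂, and used within three months of thawing.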

Data set [4] concerns MOLM-13 cell line. Put plainly: Cell cycle arrest by flow cytometry. To be noted: MOLM-13, 24 h. Type of data set: cell-based, human. The method, boiled down:
as §2
Background: Flow cytometry measures light scatter and fluorescence of single cells or particles in a stream.

The test system of data set [5] is RS4;11 cell line. Put plainly: Apoptosis induction by flow cytometry. The format is cell-based, human. To be noted: RS4;11, 24 h treatment. A digest of the protocol:
(§3)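 RS4;11 or MOLM-13 cells were grown in RPMI 1640 with 10% FBS and 1% penicillin–streptomycin at 37 °C, 5% CO₂, and used within three months of thawing. Cells were treated with the test compound at the indicated concentrations for 24 h. They were then stained with annexin V and propidium iodide and analysed by flow cytometry.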

For data set [6], the system named is MOLM-13 cell line. Put plainly: Apoptosis induction by flow cytometry. The format is cell-based, human. The note with it: MOLM-13, 24 h treatment. A digest of the protocol:
as §3

The next data set concerns RS4;11 xenograft tumors. Kind of data set: Antitumor efficacy in RS4. Type of data set: in vivo. To be noted: mice, 5 mg/kg intravenously. A digest of the protocol: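 Human RS4;11 leukaemia cells (5 × 10⁶, in 50% Matrigel) were injected subcutaneously on the dorsal side of SCID mice, one tumour per mouse. At ∼100 mm³, mice were randomised to treatment or vehicle groups. The test compound was given at 5 mg/kg IV every other day, three times a week, for 3 weeks. Tumours were measured by calipers 2–3 times weekly (V = LW²/2). Body weight and toxicity signs were monitored.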

Data set [7] relates to BRD2, BRD3, and BRD4 proteins. Kind of data set: Pharmacodynamic Western blotting of BET proteins in RS4. The format is in vivo, SCID mice. The note with it: single intravenous dose, 5 mg/kg. A digest of the protocol:
(§4)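 SCID mice bearing RS4;11 xenografts were given one 5 mg/kg IV dose of the test compound and killed at 1, 3, 6 or 24 h; vehicle-treated mice were killed at 6 h. Two mice were used per time point, with one or two tumours each. Lysates were run on 4–20% gels and immunoblotted on PVDF for BRD2–4, c-Myc, PARP and caspase-3. Actin was the loading control, with ECL detection.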

In data set [8] the test system is c-Myc. Kind of data set: Pharmacodynamic Western blotting of c-Myc in RS4. Type of data set: in vivo, SCID mice. The note with it: single intravenous dose, 5 mg/kg. A digest of the protocol:
as §4

A further data set relates to PARP and caspase-3. Put plainly: Pharmacodynamic Western blotting of PARP and caspase-3 cleavage in RS4. The format is in vivo, SCID mice. To be noted: single intravenous dose, 5 mg/kg. The method, boiled down: as §4
Data set [9] can be described thus: Drug concentration in plasma. The format is in vivo, SCID mice. A digest of the protocol:
(§5)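 Female SCID C.B-17 mice bearing RS4;11 tumours received a single 5 mg/kg IV dose in 20% PEG 400, 6% Cremophor EL and 74% PBS. Mice were killed at 1, 3, 6 and 24 h (two mice per time point, three tumours per time point). Plasma came from blood spun at 15 000 rpm for 10 min; tumours were frozen and ground in liquid nitrogen. Samples were kept at −80 °C and assayed by LC–MS/MS on a C18 column.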

Data set [10] is described as follows: Drug concentration in RS4. The format is in vivo, SCID mice. A digest of the protocol:
as §5

Data set [11] in a line: In vitro metabolite identification in mouse liver microsomes. The note with it: 10 μM, MLM with β-NADPH, 37 °C, 20 and 40 min. The format is in vitro ADME. The method, boiled down:
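Incubation was quenched with a 3-fold volume of ice-cold acetonitrile, then centrifuged at 15 000 rpm for 10 min; supernatant stored at −80 °C. Negative controls omitted NADPH or used boiled microsomes. Metabolites were identified by tandem mass spectrometry, starting from the parent's product ion spectrum to establish fragmentation.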
Background: Liver microsomes are vesicles of endoplasmic reticulum, rich in cytochrome P450 enzymes.

Data set [12] is described as follows: Animal weight and signs of toxicity in RS4. Type of data set: in vivo. The note with it: mice bearing RS4;11 xenografts, 5 mg/kg intravenously, three times a week for 3 weeks. The method, boiled down: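 Subcutaneous dorsal xenografts in SCID mice: 5 × 10⁶ RS4;11 cells in 50% Matrigel, one tumor per mouse. Mice randomised to treatment or vehicle groups at ~100 mm³. Dosing was intravenous every other day. Toxicity signs checked daily. Body weight recorded 2–3 times per week during treatment and at least weekly afterwards.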

Data set [13] deals with triple-negative human breast cancer. The note with it: in vitro and in vivo ref 32; cited from earlier work.
Where [14] appears, read: RS4;11 cells, 3 h treatment, Western blot.
Where [15] appears, read: 1 h after single 5 mg/kg intravenous dose.
Setting [16] is: 3 h after single 5 mg/kg intravenous dose.
Setting [17] is: 6 h after single 5 mg/kg intravenous dose.

Sequence of BRD2 (P25440 whole entry): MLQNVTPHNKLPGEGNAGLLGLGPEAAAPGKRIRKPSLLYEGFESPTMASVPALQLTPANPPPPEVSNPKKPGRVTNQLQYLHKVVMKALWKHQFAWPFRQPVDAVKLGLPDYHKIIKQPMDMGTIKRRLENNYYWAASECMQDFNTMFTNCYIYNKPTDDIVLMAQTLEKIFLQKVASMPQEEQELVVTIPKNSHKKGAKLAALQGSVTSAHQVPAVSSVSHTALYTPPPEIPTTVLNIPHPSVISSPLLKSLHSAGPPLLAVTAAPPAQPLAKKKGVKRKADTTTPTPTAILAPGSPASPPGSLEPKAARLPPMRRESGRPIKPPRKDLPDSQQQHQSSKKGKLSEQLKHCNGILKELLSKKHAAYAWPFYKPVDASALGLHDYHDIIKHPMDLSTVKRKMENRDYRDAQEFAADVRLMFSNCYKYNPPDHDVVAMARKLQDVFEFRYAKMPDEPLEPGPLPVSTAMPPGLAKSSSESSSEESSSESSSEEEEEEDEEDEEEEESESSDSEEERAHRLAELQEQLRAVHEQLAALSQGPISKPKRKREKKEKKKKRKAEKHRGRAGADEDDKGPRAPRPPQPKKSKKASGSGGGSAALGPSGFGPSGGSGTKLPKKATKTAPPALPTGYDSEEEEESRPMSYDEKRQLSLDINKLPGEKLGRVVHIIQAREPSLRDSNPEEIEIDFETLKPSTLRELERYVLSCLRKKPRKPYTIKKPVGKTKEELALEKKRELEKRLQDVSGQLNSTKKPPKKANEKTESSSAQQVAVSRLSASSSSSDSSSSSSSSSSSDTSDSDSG
Sequence of BRD3 (Q15059 whole entry): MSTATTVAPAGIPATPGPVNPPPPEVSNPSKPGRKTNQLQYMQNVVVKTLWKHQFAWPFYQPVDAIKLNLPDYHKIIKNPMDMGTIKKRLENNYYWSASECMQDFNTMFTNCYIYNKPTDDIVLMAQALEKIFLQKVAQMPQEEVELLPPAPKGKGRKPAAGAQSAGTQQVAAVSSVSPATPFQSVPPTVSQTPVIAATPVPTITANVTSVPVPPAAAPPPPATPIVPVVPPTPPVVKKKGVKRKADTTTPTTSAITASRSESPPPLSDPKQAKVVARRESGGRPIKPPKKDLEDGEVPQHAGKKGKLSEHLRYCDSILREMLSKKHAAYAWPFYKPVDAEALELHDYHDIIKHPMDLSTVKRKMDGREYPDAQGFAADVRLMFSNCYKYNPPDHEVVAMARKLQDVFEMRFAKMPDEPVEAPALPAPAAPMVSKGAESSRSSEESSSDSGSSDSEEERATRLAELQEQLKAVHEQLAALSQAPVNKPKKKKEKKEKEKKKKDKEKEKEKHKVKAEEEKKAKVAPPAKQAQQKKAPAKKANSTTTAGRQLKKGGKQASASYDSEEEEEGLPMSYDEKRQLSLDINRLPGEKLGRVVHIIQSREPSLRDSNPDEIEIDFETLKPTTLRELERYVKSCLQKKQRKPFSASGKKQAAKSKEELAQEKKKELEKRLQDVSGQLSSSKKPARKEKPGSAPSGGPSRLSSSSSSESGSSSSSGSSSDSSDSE

As for `Cc1sc2c(c1C)C(c1ccc(Cl)cc1)=N[C@@H](CC(=O)NCCCCNC(=O)COc1cccc3c1C(=O)N(C1CCC(=O)NC1=O)C3=O)c1nnc(C)n1-2` (some centres unmarked) [Compound 4, dBET1, reference compound], in data set [1] (setting [14]), the “Effect on the level of BRD2, BRD3, and BRD4 proteins” value is listed as “effectively decrease”. The “Inhibition of tumor growth in vivo compared with 1” value with acute leukemia model is listed as “more effective”.

As to `CCn1nc(C2CC2)cc1Nc1nc(C(=O)NCCCCCc2cccc3c2CN(C2CCC(=O)NC2=O)C3=O)nc2[nH]c3cc(-c4c(C)noc4C)c(OC)cc3c12` (centres unmarked) [Compound 23, 4-((3-Cyclopropyl-1-ethyl-1H-pyrazol-5-yl)amino)-7-(3,5-dimethylisoxazol-4-yl)-N-(5-(2-(2,6-dioxopiperidin-3-yl)-1-oxoisoindolin-4-yl)pentyl)-6-methoxy-9H-pyrimido[4,5-b]indole-2-carboxamide], the “Lowest concentration effective in decreasing the level of BRD2 protein” value on BRD2 (3 h treatment) is 0.3 nM. For the same compound, the “Lowest concentration effectively reducing the level of BRD2 protein” value on BRD2 (24 h treatment) is 0.1 nM. For the same compound, the “Lowest concentration effective in decreasing the level of BRD3 protein” value at BRD3 (3 h treatment) came out at 0.1 nM. Further, the “Lowest concentration effectively reducing the level of BRD3 protein” value on BRD3 (24 h treatment) amounted to 0.1 nM. Besides, the “Lowest concentration effective in decreasing the level of BRD4 protein” value on BRD4 (3 h treatment, Western blot) turned out to be 0.3 nM. Also, the “Lowest concentration degrading BRD4 protein” value at BRD4 (24 h treatment) is given as 30 pM. For the same compound, at BRD4 (24 h treatment, Western blot), the “Lowest concentration effectively reducing the level of BRD4 protein” value was 0.03 nM. The “Lowest concentrations effective in decreasing the level of BRD2, BRD3, and BRD4 proteins” value in [1] (setting [14]) fell in the range of 0.1 to 0.3 nM. The “Concentrations inducing degradation of BRD2, BRD3, and BRD4 proteins” value in [1] (RS4;11 leukemia cells) was 30 to 100 pM. The “times more potent than 8 in down-regulation of c-Myc protein” value in the data set with c-Myc [2] (RS4;11 cell line, comparator 8) is listed as more than 1000 times. Further, in the data set with c-Myc [2] (RS4;11 cells, 24 h treatment, Western blot), the “Concentration effectively down-regulating the level of c-Myc” value amounted to 0.1 nM. The “Concentration effective in inducing cell cycle arrest” value is 0.3 nM in the data set on RS4;11 cell line [3] and 1 to 3 nM in the data set with MOLM-13 cell line [4]. The “Concentration inducing robust apoptosis” value with RS4;11 cell line [5] and with MOLM-13 cell line [6] was 3 to 10 nM throughout. Further, in the data set with RS4;11 xenograft tumors, the “Antitumor activity against RS4;11 xenograft tumors” value is recorded as “rapid tumor regression”. For the same compound, the “Duration of reduction of BRD2, BRD3, and BRD4 proteins in tumor tissue” value in data set [7] is more than 24 h. In addition, in data set [7], the “Onset of reduction of BRD2, BRD3, and BRD4 proteins in tumor tissue” value was 1 h. In addition, the “Duration of c-Myc down-regulation in tumor tissue” value in the data set with c-Myc [8] is “at least 6 h”. In addition, the “Onset of cleavage of PARP and caspase-3 in tumor tissue” value in the data set on PARP and caspase-3 is given as 3 h. The “Time of peak cleavage of PARP and caspase-3 in tumor tissue” value with PARP and caspase-3 is listed as 6 h. Also, the “concn in plasma, individual mice” value was 362 ng/mL in [9] (setting [15]), 76.1 ng/mL in data set [9] (setting [16]) and 7.4 ng/mL in [9] (setting [17]). In addition, the “concn in tumor, individual tumor” value in data set [10] (setting [15]) was 123 ng/g and 240.5 ng/g; in [10] (setting [16]) it was 89 ng/g and 120.5 ng/g; in data set [10] (setting [17]), 31.9 ng/g. Also, in [11], the “Major metabolite in mouse liver microsomes” value was “mono- or dihydroxylated product occurring in the alkyl chain in the linker”. Besides, the “Animal weight loss or signs of toxicity” value in [12] was “no animal weight loss or other signs of toxicity; also recorded: minimal body weight change; also recorded: no signs of toxicity”. In addition, the “Activity against triple-negative human breast cancer” value in [13] was “very potent and efficacious”.
